rRNA inh HTS – selective bacterial rRNA inhibition in E. coli; E. coli WT GFP vs humanized-ribosome RFP mutants, fluorescence, 24 h; active compounds read low; DMSO median 0, no signal -100; GFP signal change (wild-type ribosome), % (no concentration beside the values); AID 720706; 1.6% of 350,000 active;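 active = significant combined selectivity score with lowered wild-type GFP, culture density cut under 30%, mutant RFP and density less affected; inactive = any of these conditions unmet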
miR122 inh – miR-122 inhibition in Huh7 cells; Huh7 miR-122 Renilla luciferase sensor, 48 h; neutral wells = 0, positive control = 100; activation (reporter increase), % at 12.5 µM; 0.3% of 340,000 active;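 active = mean replicate activation score at least 90 and every replicate individually at or above 90; inconclusive = only one of the two criteria met; inactive = neither criterion met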;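 also: higher luciferase means less miR-122 activity so hits act as miR-122 inhibitors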
E-selectin induc – induces E-selectin expression in human endothelial cells | HUVEC E-selectin immunofluorescence imaging; normalized: neutral wells 0, TNF-alpha wells 100 | activation, % at 7.58 µM | 0.37% of 260,000 active | AID 686992;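 active = mean E-selectin-positive cell signal at least 10% of the positive control, reached in at least 60% of replicates, without over 20% cell loss; inconclusive = no rule given, readout overlaps actives, possibly toxicity-flagged; inactive = the rest, including those meeting only one limit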
Target sequence (P16581 whole entry, looked up): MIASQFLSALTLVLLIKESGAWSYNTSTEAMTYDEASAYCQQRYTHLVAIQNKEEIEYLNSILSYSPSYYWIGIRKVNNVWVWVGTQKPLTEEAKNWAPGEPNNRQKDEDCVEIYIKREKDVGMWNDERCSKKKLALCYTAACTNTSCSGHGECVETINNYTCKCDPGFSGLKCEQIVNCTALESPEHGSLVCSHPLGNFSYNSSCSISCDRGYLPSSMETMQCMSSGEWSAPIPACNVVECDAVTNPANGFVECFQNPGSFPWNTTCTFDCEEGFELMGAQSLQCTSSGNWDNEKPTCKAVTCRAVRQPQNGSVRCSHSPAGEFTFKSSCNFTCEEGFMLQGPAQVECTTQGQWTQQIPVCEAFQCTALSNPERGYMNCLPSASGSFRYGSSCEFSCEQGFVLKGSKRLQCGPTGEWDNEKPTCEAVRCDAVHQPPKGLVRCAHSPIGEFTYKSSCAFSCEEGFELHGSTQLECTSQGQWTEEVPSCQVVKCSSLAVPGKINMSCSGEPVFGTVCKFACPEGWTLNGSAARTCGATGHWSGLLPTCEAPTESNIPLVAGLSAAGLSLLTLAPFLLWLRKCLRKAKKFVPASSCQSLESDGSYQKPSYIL
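Read-out: % PE-positive cells | Test system: HUVEC | Doses: One compound dose added by pin transfer | Buffer or medium: EGM-2 over gelatin coat | Signal: Immunofluorescence imaging | Benchmarks: TNF-alpha, DMSO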
Cneo AK release – causes C. neoformans cell lysis. adenylate kinase release luminescence, 4 h; normalised: neutral wells 0, clomiphene wells 100. lysis activity, % at 15 µM. 0.2% of 360,000 active;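 active = mean lysis activity across replicates of at least 80%, whatever share of replicates individually reach that level; inactive = mean lysis activity below 80%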
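Material: C. neoformans cells | Amount: Yeast cell density of 5 × 10^6 cells/mL | Medium: Fresh YPD growth medium | Dosing: Single dose | Times: Static 4 h at 37 °C with compound, 1 h detection | Detection: AK luminescence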
DENV2 CPE rescue – DENV2-induced cell death inhibition; CPE inhibition, % at 9.99 µM; DENV2-infected cells, cytopathic effect rescue, plate reader; 1.7% of 350,000 active; in the data active = CPE inhibition above about 20%, passing the limit was not always enough; inconclusive = no clear call, values can overlap the other calls; tested in BHK-21 cells;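 also: 0% = median of neutral control wells and 100% = median of positive control wells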
An asterisk follows results filed as active; ? = inconclusive; · = not tested or not shown; ! = repeats disagree; [ ] = dose if it differs, or a comment. Most compounds without a hit are left out; they make up all but 3.1% or so of the library.

SMILES | rRNA inh HTS | miR122 inh | E-selectin induc | Cneo AK release | DENV2 CPE rescue
CC(C)CCNC(=O)C1CC(c2ccccc2C(F)(F)F)=NO1 (centres undefined) | 6.8 | 9.1 | 0.2 | -1.2 | 35.3*
C[C@@H]1CCCCO[C@@H](CN(C)C(=O)CCC(F)(F)F)[C@H](C)CN([C@@H](C)CO)C(=O)c2cc(NS(=O)(=O)c3ccc(Cl)cc3)ccc2O1 | 0.0 | -6.5[16.7 µM] | -0.1 | 0.3 | -7.9
C[C@@H]1CN([C@H](C)CO)C(=O)Cc2cc(NC(=O)c3ccncc3)ccc2O[C@H]1CN(C)Cc1ccc(C(=O)O)cc1 | 0.2 | -12.2[16.7 µM] | · | -0.7 | -5.5
Cc1ccc2c(c1)Sc1c(ccc3ccccc13)N2 | -27.0* | 14.7 | · | -2.4 | 3.5
CS(=O)(=O)Nc1ccccc1C(=O)NCCSCc1ccccc1 | -13.4 | · | · | · | 5.3
C[C@@H]1CN([C@@H](C)CO)C(=O)Cc2cc(NC(=O)Nc3ccc4c(c3)OCO4)ccc2O[C@@H]1CN(C)Cc1ccc(C(=O)Nc2ccccc2N)cc1 | -8.3 | · | 0.5 | · | -0.9
CO[C@@H]1CN(C)C(=O)c2ccc(NC(=O)C3CCOCC3)cc2OC[C@H](C)N(CC2CC2)C[C@@H]1C | 4.2 | · | 0.0 | -12.2 | 8.4
COc1cc(/C=C/C(=O)NC(=O)c2ccccc2O)ccc1OC(C)=O | · | -5.4 | · | -11.8 | 73.3*
FC(F)(F)c1ccc(Sc2n[nH]c(C(F)(F)F)n2)nc1 | -0.7 | -3.2 | 0.5 | -0.2 | -3.0
O=C(/C=C/c1ccccc1)c1ccc2c(c1)OCO2 | -24.4* | 1.0 | 0.1 | 0.5 | -3.9
COCCNC(=O)[C@H]1[C@H](CO)[C@H]2Cn3c(cccc3=O)[C@@H]1N2Cc1cc(F)ccc1F | 3.5 | -1.4[16.7 µM] | -0.1 | 1.6 | 39.8*
CN(c1ccccc1)c1nc(N)c([N+](=O)[O-])c(N2CCCC2)n1 | -26.7* | -1.5 | 1.7 | -0.3 | 13.9
COc1ccc(C#Cc2cccc(-c3nc(C(=O)N[C@@H]4CCN(Cc5ccccc5)C4)cc4c3[C@H](CCO)N(S(=O)C(C)(C)C)C4)c2)cc1OC (some centres undefined) | · | · | · | · | -7.2
Cc1ccc(S(=O)(=O)N(C)C[C@@H]2Oc3ccc(NS(=O)(=O)c4cn(C)cn4)cc3CC(=O)N([C@H](C)CO)C[C@@H]2C)cc1 | 1.2 | 4.0[16.7 µM] | 1.0 | · | ·
CNC[C@@H]1Oc2ncc(Br)cc2C(=O)N([C@H](C)CO)C[C@H]1C | 5.4 | 17.2[16.7 µM] | 1.3 | · | ·
C[C@H]1CN=C(Nc2ccccc2)N1CCCC1CCCC1 | -1.5 | 4.7 | 0.0 | 1.1 | 58.3*
CCOc1ccc(S(=O)(=O)N(C)c2ccc(OCC(=O)Nc3ccc4[nH]c(=O)[nH]c4c3)cc2)cc1 | -31.6* | · | · | -1.2 | ·
CN1[C@H](C(=O)NCC2CC2)[C@@H](CO)[C@@H]2Cn3c(ccc(-c4ccc(F)cc4)c3=O)[C@@H]21 | -2.0 | -3.9[16.7 µM] | 0.4 | -1.5 | 5.3
CO[C@H]1CC[C@@H]2CCOc3c(C#N)cccc3C(=O)N(C)C[C@@H](OC)[C@@H](C)C(=O)N(C)C[C@@H]1O2 | 5.2 | · | 0.0 | 84.8* | 0.8
COc1ccc2c3c([nH]c2c1)[C@H](CO)N(Cc1cccc(F)c1)CC31CN(CC2CC2)C1 | 1.9 | · | -0.2 | · | ?
O=C(C[C@@H]1CC[C@H](NS(=O)(=O)c2ccc(F)cc2)[C@H](CO)O1)NCc1ccccc1F | 0.9 | · | 0.1 | · | 6.0
Cc1ccc(S(=O)(=O)N(C)C[C@H]2Oc3ccc(NC(=O)NC4CCCCC4)cc3CC(=O)N([C@H](C)CO)C[C@H]2C)cc1 | -0.7 | -10.3[16.7 µM] | 0.4 | 0.5 | -3.1
N=C1S/C(=C\c2ccco2)C(=O)N1c1ccc2c(c1)OCO2 | -42.8* | -7.4 | · | 1.3 | -8.1
CCCNC(=O)N1CC2(C1)CN(C(=O)CCC)[C@@H](CO)c1[nH]c3cc(OC)ccc3c12 | 0.2 | · | -0.3 | · | 21.6*
COc1ccc(-c2ccc3c(c2)[C@H]2[C@H](CCN2C(=O)CN2CCOCC2)[C@@H](CO)N3)cc1 | 3.9 | -1.1[16.7 µM] | -0.4 | 15.0 | 100.1*
SMILES | rRNA inh HTS | miR122 inh | E-selectin induc | Cneo AK release | DENV2 CPE rescue
O=C(C[C@H]1CC[C@H]2[C@@H](COC[C@@H](O)CN2C(=O)Nc2cc(Cl)cc(Cl)c2)O1)N1CCCCC1 | -48.4 | 11.2[16.7 µM] | 0.0 | 44.7 | 30.4*
Cc1noc(C)c1NC(=O)Nc1ccc2c(c1)C(=O)N([C@H](C)CO)C[C@@H](C)[C@H](CN(C)Cc1ccccc1)OCCCC[C@@H](C)O2 | -0.3 | -1.8[16.7 µM] | -0.1 | 22.5 | 7.6
O=S(=O)(Nc1ccc(C(O)(C(F)(F)F)C(F)(F)F)cc1)c1cccc2ccccc12 | -45.2 | 101.6* | · | -2.1 | 2.1
Cc1nc2c(C#N)c[nH]n2c(=O)c1Cc1ccccc1 | -22.0* | -1.8 | · | 0.3 | 0.9
Nc1nonc1C(=Nc1ccccc1)NO | · | -2.4 | · | 1.3 | ·
CCCN1[C@H](CO)[C@H](c2ccc(C3=CCCC3)cc2)[C@H]1CN(C(C)=O)C1CCCC1 | 1.4 | · | 0.1 | · | -1.3
C=CCOc1c(Cl)cc(Cl)cc1S(=O)(=O)NCCO | 1.3 | 33.6 | -0.8 | 1.3 | 76.7*
C/C=C/c1ccccc1[C@H]1[C@@H](C#N)N(C(=O)NC2CCCC2)[C@H]1CO | 1.1 | · | 0.1 | · | 60.5*
CC(C)c1ccc(CNC(=O)CCc2ccccc2)cc1 | -41.7 | · | · | · | ·
CCC1(C)Cc2ccccc2-c2nc(NCCCO)n(-c3ccccc3)c(=O)c21 (centres undefined) | · | -15.2 | · | -0.5 | ·
C/C(=N/OC(=O)c1ccccc1Br)c1ccc(C)cc1 | -18.1* | -1.6 | 3.8 | -11.4 | -1.4
O=C(C[C@H]1C=C[C@@H](NC(=O)Cc2cccnc2)[C@@H](CO)O1)Nc1ccc(-c2ccccc2)cc1 | -5.0 | · | -0.1 | · | -0.6
COc1ccc2c3c(n(C)c2c1)[C@H](CO)N(C(=O)CN1CCOCC1)CC31CCN(C(=O)Nc2cccc(F)c2)CC1 | -2.7 | · | 0.1 | · | 32.6*
CCCCn1nc(C(=O)NCC2COc3ccccc3O2)c2ccccc2c1=O (centres undefined) | -36.1* | 4.3 | -0.4 | -1.1 | -3.7
O=C(N[C@@H](Cc1cccnc1)C(=O)N1CCC[C@H]1C(=O)NCCc1ccccc1Cl)c1cccs1 | -17.3* | · | 0.0 | · | -1.8
CN(C)C(=O)C[C@H]1C[C@H]2c3cc(NC(=O)NC4CCCC4)ccc3O[C@H]2[C@@H](CO)O1 | 2.9 | -3.5[16.7 µM] | -0.3 | -1.4 | 0.3
O=S1OC(c2ccccc2)c2cc(Cl)ccc21 (centres undefined) | -15.1* | 5.4 | 0.0 | -1.6 | 2.1
COc1ccc2ccccc2c1CNC(C)c1ccccc1 (centres undefined) | -3.7 | -9.4 | 0.0 | 8.0 | 35.7*

Screening results as filed in PubChem.
